# Measurements reported in ChEMBL document CHEMBL2424574, “Structure-activity relationships and pharmacophore model of a noncompetitive pyrazoline containing class of GluN2C/GluN2D selective antagonists” (J Med Chem, 2013).
# Activity calls are given as the source filed them. The calls are words filed in the database; no cut-off is given here.
# Assays:
# [1] = biological target: Neuronal acetylcholine receptor; alpha4/beta2 (Homo sapiens) (UniProt P17787+P43681); assay: Inhibition of human nicotinic acetylcholine receptor subunit alpha-4 beta-2 expressed in Xenopus laevis oocytes assessed as inhibition of acetylcholine-induced current at 3 uM by two-electrode voltage clamp method; values are per cent of control; conditions: Oocyte
# [2] = biological target: Glutamate receptor ionotropic, NMDA 2D (Rattus norvegicus, UniProt P35439+Q62645); assay: Negative allosteric modulation of recombinant rat GluN2D receptor expressed in Xenopus laevis oocytes by two-electrode voltage clamp method; assay type: cell-based, Oocyte
# Chain of Glutamate receptor ionotropic, NMDA 2D (Q62645 whole entry, one chain of several): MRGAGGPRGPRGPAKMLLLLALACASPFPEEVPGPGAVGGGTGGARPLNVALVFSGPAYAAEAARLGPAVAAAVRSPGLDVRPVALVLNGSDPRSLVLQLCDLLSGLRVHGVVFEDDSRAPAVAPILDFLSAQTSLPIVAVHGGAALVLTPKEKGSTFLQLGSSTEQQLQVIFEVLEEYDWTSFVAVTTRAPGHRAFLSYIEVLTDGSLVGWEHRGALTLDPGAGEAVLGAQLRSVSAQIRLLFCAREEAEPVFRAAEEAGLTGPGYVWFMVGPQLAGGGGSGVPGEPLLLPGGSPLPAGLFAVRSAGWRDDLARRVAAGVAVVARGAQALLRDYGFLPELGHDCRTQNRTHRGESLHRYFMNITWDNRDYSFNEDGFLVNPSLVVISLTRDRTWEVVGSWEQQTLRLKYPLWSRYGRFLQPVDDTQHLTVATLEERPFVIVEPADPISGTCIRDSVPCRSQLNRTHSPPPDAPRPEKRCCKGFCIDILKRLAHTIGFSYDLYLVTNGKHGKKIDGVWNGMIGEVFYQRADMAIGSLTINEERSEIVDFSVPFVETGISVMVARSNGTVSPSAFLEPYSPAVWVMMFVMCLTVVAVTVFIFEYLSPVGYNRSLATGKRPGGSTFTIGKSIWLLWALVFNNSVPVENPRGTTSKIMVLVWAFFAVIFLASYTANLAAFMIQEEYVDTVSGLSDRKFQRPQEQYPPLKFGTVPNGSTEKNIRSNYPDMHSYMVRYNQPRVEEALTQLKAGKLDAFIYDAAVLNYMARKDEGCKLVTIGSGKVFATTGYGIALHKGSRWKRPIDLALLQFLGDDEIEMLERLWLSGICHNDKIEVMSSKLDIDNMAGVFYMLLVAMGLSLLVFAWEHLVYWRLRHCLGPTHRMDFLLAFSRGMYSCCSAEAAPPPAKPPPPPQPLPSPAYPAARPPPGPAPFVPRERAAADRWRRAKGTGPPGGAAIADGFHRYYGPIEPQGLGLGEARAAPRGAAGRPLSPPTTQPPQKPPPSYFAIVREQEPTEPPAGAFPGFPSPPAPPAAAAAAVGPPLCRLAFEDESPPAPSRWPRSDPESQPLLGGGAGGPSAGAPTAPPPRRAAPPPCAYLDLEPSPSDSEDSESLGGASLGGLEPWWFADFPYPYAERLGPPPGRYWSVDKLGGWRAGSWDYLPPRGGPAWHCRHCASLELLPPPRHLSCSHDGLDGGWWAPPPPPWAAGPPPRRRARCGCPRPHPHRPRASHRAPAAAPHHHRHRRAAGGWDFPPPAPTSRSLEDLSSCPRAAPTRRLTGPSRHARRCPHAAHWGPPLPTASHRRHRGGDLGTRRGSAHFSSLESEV
# Procedure, shortened: (§1)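 Two-electrode voltage clamp of Xenopus oocytes expressing rat GluN1 with GluN2A, 2B, 2C or 2D. Holding potential −40 mV in recording solution (mM: 90 NaCl, 1 KCl, 0.5 BaCl2, 0.005 EDTA, 10 HEPES, pH 7.4, 23 °C). Compounds diluted from 20 mM DMSO stocks to 0.05–0.1% final DMSO. IC50 from a Hill fit to the averaged composite concentration–response curve, 5–24 oocytes from 2–4 frogs.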
# Liver microsomes [3] = assay: Metabolic stability in human liver microsomes assessed as compound remaining at 1 uM after 60 mins by LC-MS/MS analysis; assay type: ADME, Microsome; conditions: 1 h
# Procedure, shortened: (§2)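 Human liver microsomes 0.5 mg/mL in 100 mM potassium phosphate pH 7.4 with 5 mM MgCl2 and 1 μM test compound. Preincubated 3 min at 37 °C, then started with 1 mM NADPH, with a testosterone control in parallel. Sampled at 0, 10, 20, 30 and 60 min and quenched in cold acetonitrile/water with formic acid and internal standard. Percent remaining by LC-MS/MS (MRM) versus time 0. t1/2 = 0.693/k from the ln-remaining slope; CLint = k/protein concentration.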
# [4] = biological target: Nicotinic acetylcholine receptor alpha1/beta1/gamma/delta (Mus musculus) (UniProt P04756+P09690+P02716+P04760); assay: Inhibition of mouse nicotinic acetylcholine receptor subunit alpha1beta1gammadelta expressed in Xenopus laevis oocytes assessed as inhibition of acetylcholine-induced current at 3 uM by two-electrode voltage clamp method; values are per cent of control; conditions: Oocyte
# MDCK [5] = assay: Apparent permeability across apical to basolateral side in dog MDCK cells expressing MDR1 at 5 uM after 120 mins by LC-MS/MS analysis; assay type: ADME, cell-based, Canis lupus familiaris; conditions: 2 h
# Procedure, shortened: (§3)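 MDR1-MDCK monolayers grown to confluence on collagen-coated polycarbonate membranes. Assay buffer was HBSS with 10 mM HEPES and 15 mM glucose, pH 7.4, and the receiver side also held 1% BSA. Monolayers were dosed apically (A-to-B) or basolaterally (B-to-A) at 5 μM, 37 °C, 5% CO2. Donor and receiver were sampled at 120 min, in duplicate, by LC-MS/MS (ESI). Papp and percent recovery were calculated from receiver/donor concentrations.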
# [6] = biological target: Glutamate receptor ionotropic, kainate 1 (Homo sapiens) (UniProt P39086); assay: Inhibition of GluK1 receptor (unknown origin) expressed in Xenopus laevis oocytes assessed as inhibition of glutamate-induced current at 3 uM by two-electrode voltage clamp method; values are per cent of control; conditions: Oocyte
# MDCK [7] = assay: Apparent permeability across basolateral to apical side in dog MDCK cells expressing MDR1 at 5 uM after 120 mins by LC-MS/MS analysis; assay type: ADME, cell-based, Canis lupus familiaris; conditions: 2 h
# Procedure, shortened: as §3
# [8] = biological target: Glutamate receptor ionotropic, NMDA 2A (Rattus norvegicus, UniProt P35439+Q00959); assay: Negative allosteric modulation of recombinant rat GluN2A receptor expressed in Xenopus laevis oocytes by two-electrode voltage clamp method; assay type: cell-based, Oocyte
# Chain of Glutamate receptor ionotropic, NMDA 2A (Q00959 whole entry, one chain of several): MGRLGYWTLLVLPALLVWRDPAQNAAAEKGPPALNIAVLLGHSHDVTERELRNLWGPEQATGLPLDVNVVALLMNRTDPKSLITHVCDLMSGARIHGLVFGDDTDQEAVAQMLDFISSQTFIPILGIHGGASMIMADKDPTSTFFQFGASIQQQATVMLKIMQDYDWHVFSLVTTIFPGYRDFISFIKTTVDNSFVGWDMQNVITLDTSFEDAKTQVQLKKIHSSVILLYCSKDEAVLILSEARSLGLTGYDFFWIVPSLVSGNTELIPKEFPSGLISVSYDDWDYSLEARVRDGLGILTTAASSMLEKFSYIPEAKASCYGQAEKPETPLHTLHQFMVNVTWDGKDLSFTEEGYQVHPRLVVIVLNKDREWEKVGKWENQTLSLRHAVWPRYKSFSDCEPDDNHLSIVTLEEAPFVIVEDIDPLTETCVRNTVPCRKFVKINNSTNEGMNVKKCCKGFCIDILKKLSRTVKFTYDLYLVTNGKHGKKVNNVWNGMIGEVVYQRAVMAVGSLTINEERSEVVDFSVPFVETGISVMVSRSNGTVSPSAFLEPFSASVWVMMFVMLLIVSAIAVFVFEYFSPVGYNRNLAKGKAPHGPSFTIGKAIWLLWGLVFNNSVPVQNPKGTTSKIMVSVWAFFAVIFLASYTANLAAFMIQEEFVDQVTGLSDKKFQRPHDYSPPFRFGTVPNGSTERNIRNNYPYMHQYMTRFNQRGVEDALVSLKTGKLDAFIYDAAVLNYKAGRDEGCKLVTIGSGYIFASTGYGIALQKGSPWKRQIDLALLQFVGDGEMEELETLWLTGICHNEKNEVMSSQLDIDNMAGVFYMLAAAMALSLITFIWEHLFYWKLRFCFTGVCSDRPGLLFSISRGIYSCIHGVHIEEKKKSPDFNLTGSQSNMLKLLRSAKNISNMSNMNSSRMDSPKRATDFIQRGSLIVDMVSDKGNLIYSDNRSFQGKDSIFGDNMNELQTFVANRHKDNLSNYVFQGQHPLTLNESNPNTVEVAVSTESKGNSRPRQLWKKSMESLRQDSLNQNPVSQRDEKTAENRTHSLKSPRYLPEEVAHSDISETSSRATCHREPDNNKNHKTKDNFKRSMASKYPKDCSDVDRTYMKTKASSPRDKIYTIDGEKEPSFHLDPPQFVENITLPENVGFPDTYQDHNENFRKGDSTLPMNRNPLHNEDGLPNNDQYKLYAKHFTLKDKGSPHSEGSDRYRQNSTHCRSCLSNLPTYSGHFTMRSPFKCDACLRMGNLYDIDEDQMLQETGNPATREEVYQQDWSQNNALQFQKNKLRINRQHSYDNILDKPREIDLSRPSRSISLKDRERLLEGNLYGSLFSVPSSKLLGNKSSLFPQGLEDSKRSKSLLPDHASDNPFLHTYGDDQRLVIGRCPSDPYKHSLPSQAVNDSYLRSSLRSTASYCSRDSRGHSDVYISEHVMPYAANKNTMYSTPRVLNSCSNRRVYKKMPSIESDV
# Procedure, shortened: as §1
# Liver microsomes [9] = assay: Metabolic stability in human liver microsomes assessed as compound remaining at 1 uM after 30 mins by LC-MS/MS analysis; assay type: ADME, Microsome; conditions: 0.5 h
# Procedure, shortened: as §2
# Liver microsomes [10] = assay: Intrinsic clearance in human liver microsomes measured per mg of protein at 1 uM by LC-MS/MS analysis; assay type: ADME, Microsome
# Procedure, shortened: as §2
# [11] = biological target: Kappa-type opioid receptor (Homo sapiens, UniProt P41145); assay: Inhibition of kappa-type opioid receptor (unknown origin)
# Chain of Kappa-type opioid receptor (P41145 whole entry): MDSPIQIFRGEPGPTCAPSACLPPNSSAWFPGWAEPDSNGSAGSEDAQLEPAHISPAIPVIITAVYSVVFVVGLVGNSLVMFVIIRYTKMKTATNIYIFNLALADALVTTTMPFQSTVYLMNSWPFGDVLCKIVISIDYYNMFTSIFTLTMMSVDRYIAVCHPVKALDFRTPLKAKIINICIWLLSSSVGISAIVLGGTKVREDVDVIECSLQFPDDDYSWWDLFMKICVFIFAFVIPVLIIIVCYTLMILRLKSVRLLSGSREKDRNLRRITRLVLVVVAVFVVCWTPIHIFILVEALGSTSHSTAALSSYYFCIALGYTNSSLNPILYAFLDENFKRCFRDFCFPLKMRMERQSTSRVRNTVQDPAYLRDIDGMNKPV
# Procedure, shortened: (§4)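 Radioligand panel screening was run through the NIMH Psychoactive Drug Screening Program with compounds at 5 µM.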
# Liver microsomes [12] = assay: Half life in human liver microsomes at 1 uM; assay type: ADME, Microsome
# Procedure, shortened: as §2
# [13] = biological target: Glutamate receptor 3 (Homo sapiens) (UniProt P42263); assay: Inhibition of GluA3 receptor (unknown origin) expressed in Xenopus laevis oocytes assessed as inhibition of glutamate-induced current at 3 uM by two-electrode voltage clamp method; values are per cent of control; conditions: Oocyte
# Chain of Glutamate receptor 3 (Homo sapiens) (P42263 whole entry): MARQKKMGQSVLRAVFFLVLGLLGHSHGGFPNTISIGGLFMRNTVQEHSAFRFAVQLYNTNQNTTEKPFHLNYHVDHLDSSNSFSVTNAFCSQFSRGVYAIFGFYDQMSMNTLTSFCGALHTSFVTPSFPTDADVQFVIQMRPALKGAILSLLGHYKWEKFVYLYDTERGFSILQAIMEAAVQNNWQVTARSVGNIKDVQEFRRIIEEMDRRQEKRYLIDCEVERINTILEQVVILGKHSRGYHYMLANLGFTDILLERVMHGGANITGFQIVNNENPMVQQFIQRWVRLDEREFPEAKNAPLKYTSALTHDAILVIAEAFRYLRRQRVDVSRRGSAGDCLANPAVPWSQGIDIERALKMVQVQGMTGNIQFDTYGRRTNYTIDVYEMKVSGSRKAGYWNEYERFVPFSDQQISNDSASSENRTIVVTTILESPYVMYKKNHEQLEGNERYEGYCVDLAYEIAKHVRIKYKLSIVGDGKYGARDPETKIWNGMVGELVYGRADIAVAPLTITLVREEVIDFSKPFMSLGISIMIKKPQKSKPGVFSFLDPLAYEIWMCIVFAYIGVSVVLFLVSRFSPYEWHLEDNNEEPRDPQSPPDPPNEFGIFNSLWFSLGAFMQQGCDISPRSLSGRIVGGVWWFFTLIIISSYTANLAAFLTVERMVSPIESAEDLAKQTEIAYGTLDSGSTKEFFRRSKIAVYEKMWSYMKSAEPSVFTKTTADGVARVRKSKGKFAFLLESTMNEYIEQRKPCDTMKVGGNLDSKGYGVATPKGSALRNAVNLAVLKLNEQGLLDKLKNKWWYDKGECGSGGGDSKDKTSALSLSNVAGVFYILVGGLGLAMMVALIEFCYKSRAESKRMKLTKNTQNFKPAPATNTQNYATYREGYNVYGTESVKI
# [14] = Aqueous solubility in DMSO buffer by nephelometric analysis; assay type: physicochemical; conditions: oocyte recording buffer; in the assay text read “oocyte recording buffer” for “DMSO buffer”
# Procedure, shortened: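 Solubility measured by nephelometry in oocyte recording buffer: 90 mM NaCl, 1 KCl, 0.5 BaCl2, 0.005 EDTA, 10 HEPES, pH 7.4.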
# [15] = biological target: Neuronal acetylcholine receptor; alpha3/beta4 (Homo sapiens) (UniProt P30926+P32297); assay: Inhibition of human nicotinic acetylcholine receptor subunit alpha-3 beta-4 expressed in Xenopus laevis oocytes assessed as inhibition of acetylcholine-induced current at 3 uM by two-electrode voltage clamp method; values are per cent of control; conditions: Oocyte
# [16] = biological target: Glutamate NMDA receptor; GRIN1/GRIN2A (Homo sapiens) (UniProt Q05586+Q12879); assay: Inhibition of GluN1/GluN2A receptor (unknown origin) expressed in Xenopus laevis oocytes assessed as inhibition of glutamate/glycine-induced current at 3 uM by two-electrode voltage clamp method; values are per cent of control; conditions: Oocyte
# MDCK [17] = assay: Permeability across apical to basolateral side in dog MDCK cells expressing MDR1 assessed as compound recovery at 5 uM after 120 mins by LC-MS/MS analysis; assay type: ADME, cell-based, Canis lupus familiaris; conditions: 2 h
# Procedure, shortened: as §3
# Oocyte = assay: Inhibition of gamma-aminobutyric acid receptor A […] (unknown origin) expressed in Xenopus laevis oocytes assessed as inhibition of GABA-induced current at 3 uM by two-electrode voltage clamp method; values are per cent of control; conditions: Homo sapiens
# [18] = biological target: Glutamate receptor ionotropic, kainate 2 (Homo sapiens) (UniProt Q13002); assay: Inhibition of GluK2 receptor (unknown origin) expressed in Xenopus laevis oocytes assessed as inhibition of glutamate-induced current at 3 uM by two-electrode voltage clamp method; values are per cent of control; conditions: Oocyte
# Chain of Glutamate receptor ionotropic, kainate 2 (Homo sapiens) (Q13002 whole entry): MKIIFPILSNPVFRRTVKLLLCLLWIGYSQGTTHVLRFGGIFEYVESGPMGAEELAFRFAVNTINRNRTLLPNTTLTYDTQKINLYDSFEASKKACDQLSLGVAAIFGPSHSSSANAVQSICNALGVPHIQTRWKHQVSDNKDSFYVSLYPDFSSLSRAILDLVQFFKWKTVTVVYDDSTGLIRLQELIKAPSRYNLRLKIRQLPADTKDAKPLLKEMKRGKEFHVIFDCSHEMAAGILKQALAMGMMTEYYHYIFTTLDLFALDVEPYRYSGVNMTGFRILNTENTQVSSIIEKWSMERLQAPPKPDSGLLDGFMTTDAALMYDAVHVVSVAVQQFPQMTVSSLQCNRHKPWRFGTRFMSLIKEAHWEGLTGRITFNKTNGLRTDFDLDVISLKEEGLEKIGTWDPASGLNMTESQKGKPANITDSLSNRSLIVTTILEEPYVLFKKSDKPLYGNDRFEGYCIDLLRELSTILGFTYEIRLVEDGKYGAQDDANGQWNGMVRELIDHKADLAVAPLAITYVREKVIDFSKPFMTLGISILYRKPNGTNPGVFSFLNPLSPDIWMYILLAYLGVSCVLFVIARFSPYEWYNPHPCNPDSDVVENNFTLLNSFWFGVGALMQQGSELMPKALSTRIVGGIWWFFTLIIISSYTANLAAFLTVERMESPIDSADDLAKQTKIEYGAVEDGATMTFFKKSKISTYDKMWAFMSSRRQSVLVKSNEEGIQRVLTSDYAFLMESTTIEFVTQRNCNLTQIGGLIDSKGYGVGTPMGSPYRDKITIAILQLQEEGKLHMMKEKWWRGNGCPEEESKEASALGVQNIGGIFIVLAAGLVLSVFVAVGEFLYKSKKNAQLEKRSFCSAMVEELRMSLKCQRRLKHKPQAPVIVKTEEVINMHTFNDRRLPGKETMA
# [19] = biological target: 5-hydroxytryptamine receptor 1E (Homo sapiens, UniProt P28566); assay: Inhibition of 5HT1E receptor (unknown origin)
# Procedure, shortened: as §4
# Homo sapiens [20] = species: Homo sapiens; assay: Inhibition of GluN2D receptor A752V mutant (unknown origin)
# Mu-type opioid receptor = Mu-type opioid receptor (Homo sapiens, UniProt P35372); assay: Inhibition of mu-type opioid receptor (unknown origin)
# Procedure, shortened: as §4
# [21] = biological target: T1, Ionotropic glutamate receptor NMDA 1/2D (Homo sapiens) (UniProt Q05586+O15399); conditions: Oocyte, 1 uM
# [22] = biological target: T1, Ionotropic glutamate receptor NMDA 1/2D (Homo sapiens); conditions: Oocyte, 1 uM; remark: listed apart in the source
# Homo sapiens [23] = species: Homo sapiens; assay: Inhibition of GluN2D receptor Q801Y mutant (unknown origin)
Structure (SMILES),residual activity [1] [%],IC50 [2] [nM],residual activity [4] [%],residual activity [6] [%],IC50 [8] [µM],Ki [11] [µM],residual activity [13] [%],residual activity [15] [%],residual activity [16] [%],residual activity (Oocyte) [%],residual activity [18] [%],also measured
O=C(O)CCC(=O)N1N=C(c2c(-c3ccc(Cl)cc3)c3ccccc3[nH]c2=O)CC1c1ccc(Cl)cc1 (racemic),79,440,94,97,21,> 10,99,77,89,97,97,Stability (Liver microsomes [3]): 86%; Papp (MDCK [5]): 0.47 ×10⁻⁶ cm/s; Papp (MDCK [7]): 25.6 ×10⁻⁶ cm/s; Stability (Liver microsomes [9]): 115%; CLint (Liver microsomes [10]): < 0.02 mL/min/mg; t1/2 (Liver microsomes [12]): > 60 min; solubility kinetic [14]: > 80 µM; Drug recovery (MDCK [17]): 73%
O=C(O)/C=C/C(=O)N1N=C(c2c(-c3ccc(Br)cc3)c3ccccc3[nH]c2=O)CC1c1ccc(Cl)cc1 (racemic),82,190,98,100,4.3,> 10,100,87,89,95,97,Ki [19]: > 10 µM; inhibition (Homo sapiens [20]): inactive; Ki (Mu-type opioid receptor): > 10 µM; residual activity [21]: 3.1%; residual activity [22]: 4.9%; inhibition (Homo sapiens [23]): inactive
